Blank lines part the entries; values can stand above or below the compound they belong to.
Experiments:
[1] = target: T1, Polyunsaturated fatty acid 5-lipoxygenase (Rattus norvegicus, UniProt P12527); test: Concentration required for 50 % inhibition of arachidonic acid oxidation by rat 5-lipoxygenase
T1 sequence (P12527 whole entry): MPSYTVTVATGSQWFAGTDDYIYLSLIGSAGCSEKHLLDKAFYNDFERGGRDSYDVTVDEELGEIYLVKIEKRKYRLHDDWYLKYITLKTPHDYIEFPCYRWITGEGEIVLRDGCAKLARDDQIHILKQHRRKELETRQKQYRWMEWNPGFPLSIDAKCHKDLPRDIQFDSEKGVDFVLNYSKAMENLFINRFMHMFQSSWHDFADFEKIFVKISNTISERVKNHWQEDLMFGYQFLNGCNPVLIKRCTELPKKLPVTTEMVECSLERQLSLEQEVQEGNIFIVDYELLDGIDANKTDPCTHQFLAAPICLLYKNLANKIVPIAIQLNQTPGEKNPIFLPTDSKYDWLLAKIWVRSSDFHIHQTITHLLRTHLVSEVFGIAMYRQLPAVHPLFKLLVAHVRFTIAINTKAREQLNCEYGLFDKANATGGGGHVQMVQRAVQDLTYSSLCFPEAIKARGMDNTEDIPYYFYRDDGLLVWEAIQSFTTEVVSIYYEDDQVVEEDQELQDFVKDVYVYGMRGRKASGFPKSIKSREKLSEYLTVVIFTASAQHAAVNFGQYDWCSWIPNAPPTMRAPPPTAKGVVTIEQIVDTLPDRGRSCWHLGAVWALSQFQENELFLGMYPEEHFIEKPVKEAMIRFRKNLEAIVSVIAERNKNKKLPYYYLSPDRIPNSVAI
Outline: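 Rat PMN leukocyte 10000g supernatant is used as the enzyme. Incubation is run in 25 mM Na+/K+ phosphate pH 7.3 with 1 mM ATP, 0.5 mM CaCl2 and 0.5 mM mercaptoethanol. Inhibitor from DMSO (500-fold stock) is preincubated 2 min at 37°C. [14C]arachidonic acid is added to 10 μM final for 10 min at 37°C. Conversion to 5-HETE and 5,12-diHETEs is read by TLC radioscan. IC50 is derived by linear regression.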

[2] = target: T2, Seed linoleate 13S-lipoxygenase-1 (Glycine max, UniProt P08170); test: Inhibitory activity towards soybean lipoxygenase
T2 sequence (P08170 whole entry): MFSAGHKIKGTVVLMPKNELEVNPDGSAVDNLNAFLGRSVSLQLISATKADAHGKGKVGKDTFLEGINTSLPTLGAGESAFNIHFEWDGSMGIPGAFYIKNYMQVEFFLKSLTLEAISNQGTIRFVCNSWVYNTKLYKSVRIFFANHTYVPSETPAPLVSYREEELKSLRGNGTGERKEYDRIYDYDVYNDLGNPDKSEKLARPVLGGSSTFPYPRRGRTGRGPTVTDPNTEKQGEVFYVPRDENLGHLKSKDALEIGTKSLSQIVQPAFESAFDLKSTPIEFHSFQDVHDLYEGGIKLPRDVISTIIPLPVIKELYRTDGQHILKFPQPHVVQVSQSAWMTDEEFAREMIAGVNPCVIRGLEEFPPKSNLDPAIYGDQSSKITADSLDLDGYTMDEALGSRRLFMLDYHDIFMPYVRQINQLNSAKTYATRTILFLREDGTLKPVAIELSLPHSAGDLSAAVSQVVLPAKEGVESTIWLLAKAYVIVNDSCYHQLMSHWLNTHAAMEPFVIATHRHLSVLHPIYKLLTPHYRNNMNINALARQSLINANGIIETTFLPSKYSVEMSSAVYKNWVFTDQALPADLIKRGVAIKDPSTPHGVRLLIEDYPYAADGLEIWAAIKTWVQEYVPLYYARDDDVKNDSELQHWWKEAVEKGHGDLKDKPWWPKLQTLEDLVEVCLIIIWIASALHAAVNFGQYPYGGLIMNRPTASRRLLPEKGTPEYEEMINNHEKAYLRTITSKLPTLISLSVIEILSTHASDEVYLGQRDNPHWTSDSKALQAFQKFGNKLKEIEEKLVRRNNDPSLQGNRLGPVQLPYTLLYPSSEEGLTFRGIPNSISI

Rattus norvegicus [3] = organism: Rattus norvegicus; test: Inhibition of hyperalgesia response induced by subplantar injection of platelet-activating factor in rat; type: functional
Rattus norvegicus [4] = test: Effect of antigen-induced dyspnea in hyperreactive inbred rats at 0.5 mg/kg of compound concentration; type: functional
Outline: (§1)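 Inbred hyperreactive rats receive compound orally 4 h before antigen, as a suspension in 0.4% methocel/0.5% Tween 80 (10 mL/kg). Methysergide (3 μg/kg iv) is given 5 min before ovalbumin aerosol challenge. Respiration is recorded by pneumotachograph. Percent inhibition is reduction in dyspnea duration versus vehicle controls, with Student's t test. ED50 is derived by linear regression.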

Rattus norvegicus [5] = test: Inhibition of antigen (IgE) induced bronchoconstriction in hyperreactive inbred rats at a compound dose of 0.15 mg/kg; type: functional; outline: as §1
Rattus norvegicus [6] = test: Inhibition of antigen (IgE) induced bronchoconstriction in hyperreactive inbred rats at a compound dose of 0.5 mg/kg; type: functional; outline: as §1
Rattus norvegicus [7] = test: Inhibition of antigen (IgE) induced bronchoconstriction in hyperreactive inbred rats at a dose of 1.5 mg/kg; type: functional; outline: as §1
Saimiri sciureus = test: Inhibition of increase in pulmonary resistance and decrease in dynamic compliance of ascaris antigen-induced bronchoconstriction in squirrel monkeys at 0.25 mg/kg compound concentration
[8] = target: T3, Polyunsaturated fatty acid 5-lipoxygenase (Homo sapiens, UniProt P09917); test: Concentration required for 50 % inhibition of leukotriene B4 production in human PMN compared with controls in the absence of compound; type: functional
T3 sequence (P09917 whole entry): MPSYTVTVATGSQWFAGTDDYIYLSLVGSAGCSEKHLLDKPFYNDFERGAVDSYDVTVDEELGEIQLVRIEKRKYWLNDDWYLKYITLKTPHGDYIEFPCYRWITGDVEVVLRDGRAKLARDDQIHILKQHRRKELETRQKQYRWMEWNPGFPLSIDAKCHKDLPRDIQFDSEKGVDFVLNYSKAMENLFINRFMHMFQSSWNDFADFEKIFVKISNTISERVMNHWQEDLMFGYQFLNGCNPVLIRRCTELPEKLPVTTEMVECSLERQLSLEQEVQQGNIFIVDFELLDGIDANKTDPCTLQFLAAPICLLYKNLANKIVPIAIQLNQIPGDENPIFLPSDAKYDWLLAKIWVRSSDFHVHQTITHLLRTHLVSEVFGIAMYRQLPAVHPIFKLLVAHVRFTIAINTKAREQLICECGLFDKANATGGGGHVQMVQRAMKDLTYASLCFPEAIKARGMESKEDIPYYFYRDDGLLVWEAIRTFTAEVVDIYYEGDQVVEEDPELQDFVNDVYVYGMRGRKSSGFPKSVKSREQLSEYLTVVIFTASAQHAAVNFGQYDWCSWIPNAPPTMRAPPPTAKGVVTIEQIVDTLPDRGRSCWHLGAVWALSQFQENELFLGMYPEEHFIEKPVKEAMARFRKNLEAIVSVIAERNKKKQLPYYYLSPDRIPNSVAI
Outline: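 Human PMN are isolated from citrated venous blood by dextran sedimentation, Ficoll-Hypaque and NH4Cl lysis. Cells (5×10^5/mL in HHBSS) are warmed 10 min at 37°C and given compound in DMSO for 2 min. They are stimulated with A23187 (10 μM) for 5 min and stopped with methanol. LTB4 is measured by radioimmunoassay.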

Rattus norvegicus [9] = test: Effect of antigen-induced dyspnea in hyperreactive inbred rats at 1.5 mg/kg of compound concentration; type: functional; outline: as §1
Rattus norvegicus [10] = test: Inhibition of antigen (IgE) induced bronchoconstriction in hyperreactive inbred rats at a compound dose of 5.0 mg/kg; type: functional; outline: as §1
Rattus norvegicus [11] = test: Inhibition of antigen (IgE) induced bronchoconstriction in hyperreactive inbred rats at a compound dose of 1.5 mg/kg; type: functional; outline: as §1

IC50 [1]: 36 nM | IC50 [2]: 30000 nM
Compound: CCCc1cc(Cl)c2oc(Cc3ccc(OC)cc3)c(C)c2c1O
AD100 (Rattus norvegicus [3]): 1.5 mg/kg | ED50 (Rattus norvegicus [4]): 0.7 mg/kg | inhibition in vivo at 0.15 mg/kg (Rattus norvegicus [5]): 36% | inhibition in vivo at 0.5 mg/kg (Rattus norvegicus [6]): 48% | inhibition in vivo at 1.5 mg/kg (Rattus norvegicus [7]): 56% | inhibition in vivo at 0.25 mg/kg (Saimiri sciureus): > 85%

IC50 [8]: 46 nM
Compound: COc1ccc(Cc2oc3c(Cl)cc(C)c(O)c3c2C)cc1

IC50 [1]: 161 nM | IC50 [8]: 76 nM
Compound: COc1ccc(Cc2oc3c(Cl)cc(CCCO)c(O)c3c2C)cc1
inhibition in vivo at 0.15 mg/kg (Rattus norvegicus [5]): 39% | inhibition in vivo at 0.5 mg/kg (Rattus norvegicus [6]): 58%

IC50 [8]: 291 nM
Compound: CCOCc1cc(Cl)c2oc(Cc3ccc(OC)cc3)c(C)c2c1O

IC50 [8]: 2130 nM
Compound: COc1ccc(Cc2oc3c(Cl)cc(CCC(=O)O)c(O)c3c2C)cc1
inhibition in vivo at 1.5 mg/kg (Rattus norvegicus [7]): 11%

IC50 [8]: 20 nM
Compound: C=CCc1cc(Cl)c2oc(Cc3ccc(OC)cc3)c(C)c2c1O

IC50 [8]: 99 nM
Compound: COc1ccc(Cc2oc3c(Cl)cc(C(C)(C)C)c(O)c3c2C)cc1
inhibition in vivo at 1.5 mg/kg (Rattus norvegicus [7]): 32%

IC50 [1]: 2000 nM | IC50 [8]: 376 nM
Compound: COc1ccc(Cc2oc3c(Cl)ccc(O)c3c2C)cc1

IC50 [8]: 860 nM
Compound: COc1ccc(Cc2oc3c(Cl)cc(Cl)c(O)c3c2C)cc1

Further lines, the compound ahead of its results:

Compound: CCCc1ccc2oc(Cc3ccc(OC)cc3)c(C)c2c1O
IC50 [1]: 130 nM | IC50 [8]: 31 nM | ED50 (Rattus norvegicus [9]): < 0.5 mg/kg | inhibition in vivo at 0.5 mg/kg (Rattus norvegicus [6]): 55% | inhibition in vivo at 1.5 mg/kg (Rattus norvegicus [7]): 64% | inhibition in vivo at 5 mg/kg (Rattus norvegicus [10]): 66%

Compound: CCCc1cc(C)c2oc(Cc3ccc(OC)cc3)c(C)c2c1O
IC50 [1]: 140 nM | IC50 [8]: 12 nM | inhibition in vivo at 5 mg/kg (Rattus norvegicus [10]): 55% | inhibition in vivo at 1.5 mg/kg (Rattus norvegicus [11]): 49%

Compound: CCCc1cc(Cl)c2oc(Cc3ccc(OCC(=O)O)cc3)c(C)c2c1O
IC50 [8]: 105 nM | inhibition in vivo at 1.5 mg/kg (Rattus norvegicus [7]): 28%

Compound: COc1ccc(Cc2oc3cccc(O)c3c2C)cc1
IC50 [1]: 2070 nM | IC50 [8]: 574 nM

Compound: CCCc1cc(Cl)c2oc(Cc3ccc(Cl)cc3)c(C)c2c1O
IC50 [8]: 26 nM

Compound: CCCc1cc(Cl)c2oc(Cc3ccccc3)c(C)c2c1O
IC50 [8]: 30 nM

Compound: CCCc1cc(Cl)c2oc(Cc3ccc(OC)cc3OC)c(C)c2c1O
IC50 [8]: 13 nM

Compound: CCCc1cc(Cl)c2oc(Cc3ccc(OC)cc3)c(CCC)c2c1O
IC50 [8]: 20 nM

Compound: CCCc1cc(F)c2oc(Cc3ccc(OC)cc3)c(C)c2c1O
IC50 [1]: 129 nM | IC50 [8]: 7 nM

Source: ChEMBL document CHEMBL1124599, “Synthesis and structure-activity relationships of a novel class of 5-lipoxygenase inhibitors. 2-(Phenylmethyl)-4-hydroxy-3,5-dialkylbenzofurans: the development of L-656,224” (J Med Chem, 1989)
